APJ agonist: activates the human apelin receptor APJ. 330,000 compounds, 0.11% hits. CHO-K1 APJ PathHunter beta-arrestin, luminescence; 0% DMSO wells, 100% apelin. P35414. activation, % at 20 µM;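 active means activation more than six SD over the plate average, tested at 20 µM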
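Material: CHO-K1 APJ beta-arrestin complementation cell line; Input: cell density 1000 per well; Incubation: compound stimulation 90 min at 25 °C, detection 60 min; Signal: luminescence from split beta-galactosidase complementation, Galacton Star/Emerald II substrate; Controls: DMSO-only wells as negative, 10 nM Apelin-13 as positive control.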
CXCR6 block: CXCR6 (human) receptor inhibition | O00574 | CHO-K1 PathHunter CXCR6 beta-arrestin, luminescence | inhibition, % at 20 µM | 360,000 compounds, 0.36% hits | AID 602244; in the data active means inhibition above about 34%, passing the limit was not always enough;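 further: antagonist mode with CXCL16 agonist at 10 nM final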
Target sequence (O00574 whole entry, looked up): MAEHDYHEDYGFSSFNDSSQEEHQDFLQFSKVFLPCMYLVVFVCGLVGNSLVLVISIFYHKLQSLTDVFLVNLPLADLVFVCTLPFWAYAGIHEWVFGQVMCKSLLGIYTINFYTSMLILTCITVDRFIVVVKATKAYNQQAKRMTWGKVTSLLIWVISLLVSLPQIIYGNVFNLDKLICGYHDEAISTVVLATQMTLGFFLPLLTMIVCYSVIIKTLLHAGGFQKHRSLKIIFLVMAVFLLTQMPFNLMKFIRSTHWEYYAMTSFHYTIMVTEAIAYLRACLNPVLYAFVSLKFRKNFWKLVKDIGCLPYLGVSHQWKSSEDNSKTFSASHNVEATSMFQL
CCR6 antag: CCR6 (human) receptor antagonism; P51684; CHO-K1 CCR6 PathHunter beta-arrestin, luminescence, CCL20-stimulated; inhibition, % at 20 µM; 340,000 compounds, 0.49% hits;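 active means compounds whose inhibition of the agonist-driven luminescence signal at 20 µM reaches about 50%, limit read from the data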;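 further: cells stimulated with CCL20 at 14 nM final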
APJ antag: antagonists of human APJ apelin receptor. P35414. CHO-K1 APJ beta-arrestin complementation, luminescence. inhibition, % at 20 µM. 330,000 compounds, 0.32% hits;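 active means inhibition above about 40% at 20 µM, limit read from the data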;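 further: cells challenged with 10 nM apelin-13 agonist together with compound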
EBI2 block: antagonists of human EBI2 receptor | P32249 | EBI2 beta-arrestin recruitment, luminescence, 7a,25-OHC stimulated | inhibition, % at 5 µM | 360,000 compounds, 0.81% hits; in the data active means inhibition above about 38%;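 further: enzyme fragment complementation signal reports receptor beta-arrestin coupling in cells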
EBI2 conf: confirmation of human EBI2 receptor antagonists | AID 651997 | EBI2 beta-arrestin luminescence, 7a,25-OHC antagonism | 2,400 compounds, 29% hits | shares compounds with EBI2 block | inhibition, % at 5 µM;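 active means inhibition of at least 50%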
EBI2 agonist: activates EBI2, counter-screen for EBI2 antagonists. shares compounds with EBI2 block. EBI2-expressing cells, agonist mode, luminescence, 60 min; 0% vehicle, 100% 7α,25-dihydroxycholesterol control. activation, % at 5 µM. 2,400 tested, under 10 active. AID 652000;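 active means activation of at least 50%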
bGal cs: beta-galactosidase inhibition counter-screen; inhibition, % at 5 µM; shares compounds with EBI2 block; AID 652176; 2,400 compounds, 1% hits; purified beta-galactosidase, luminescent Galacton Star, 15 min;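 active means replicate-average signal at least 3 plate SD below neutral wells, shown as high inhibition, flagging enzyme-inhibiting false positives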;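 further: higher means stronger loss of beta-gal luminescence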
Each line names hits and unclear results; the compound was inactive in the other large screens (follow-up assays come after a bar, where shown). Compounds with a hit are over-represented: about 1.5% of the library has one in this group of screens.

COc1cccc(OCCNC(=O)c2cc([N+](=O)[O-])cc([N+](=O)[O-])c2)c1	none
COc1cccc(Nc2nc(-c3sc(N)nc3C)cs2)c1	none
CC(=O)c1sc(NC(=O)C2CCCN2S(=O)(=O)c2ccccc2F)nc1C (configuration not stated)	none
COc1cc(CC(=O)N2c3ccccc3N=C(c3ccccc3)C2C(=O)NCc2ccccc2)cc(OC)c1 (configuration not stated)	none (no result: APJ agonist, CXCR6 block, CCR6 antag, APJ antag)
Cc1cc(C)nc(NC2=NCCN2C(=S)Nc2ccc(C)c(C)c2)n1	none
CCOC1=C2[C@@H](CN(S(=O)(=O)c3ccc(C)cc3)[C@H]2c2ccccc2)[C@H]2C(=O)N(Cc3ccccc3)C(=O)[C@H]2C1	none (no result: APJ agonist, CCR6 antag, APJ antag)
CCCS(=O)(=O)N1CCN(C(=O)c2cccnc2)CC1	none
COc1ccc(C2CC(c3ccccc3)=NN2C(=O)COC(=O)c2ccc(S(C)(=O)=O)cc2)cc1 (configuration not stated)	none
Cc1ccc(Oc2ncc(-c3ccc(Cl)cc3)cn2)cc1	EBI2 block 90.0 | EBI2 conf 58.2 | EBI2 agonist inactive | bGal cs inactive
COc1c(OC)c(O)c2c(=O)cc(-c3c(O)cccc3O)oc2c1OC	none
O=C1c2cccnc2-c2ncccc21	none
NS(=O)(=O)c1cccc(Nc2nc3ccccc3nc2NS(=O)(=O)c2ccc(Cl)cc2)c1	EBI2 block 63 | EBI2 conf 53 | EBI2 agonist inactive | bGal cs inactive
O=C(CCS(=O)(=O)c1ccccc1)OCc1ccc([N+](=O)[O-])cc1	none
CN(c1ccc(C(=O)Nc2ccc(Cl)cn2)cc1)S(=O)(=O)c1ccccc1	EBI2 block 50 | EBI2 conf 56 | EBI2 agonist inactive | bGal cs inactive
CCc1ccc(OCCNC(=O)c2ccc(S(=O)(=O)N(C)C)cc2)cc1	EBI2 block 63.7 | EBI2 conf inactive | EBI2 agonist inactive | bGal cs inactive
Cn1cccc1CC(=O)N/N=C/c1ccc(C(C)(C)C)cc1	none
CCc1ccc(C(=O)NNC(=O)[C@H](C)NC(=O)c2ccco2)cc1	none
Cc1ccc(CNC(=O)c2ccc(N(C)S(=O)(=O)c3ccccc3)cc2)cc1	EBI2 block 83 | EBI2 conf inactive | EBI2 agonist inactive | bGal cs inactive
CC1=CC(C)(C)Nc2ccc(OS(=O)(=O)c3ccc(C)cc3)cc21	EBI2 block 42 | EBI2 conf inactive | EBI2 agonist inactive | bGal cs inactive
CCOc1ncccc1C(=O)Nc1ccc(C(=O)Nc2ccc(OC)cc2)cc1	EBI2 block 57.1 | EBI2 conf inactive | EBI2 agonist inactive | bGal cs inactive
Cc1ccc(NC(=O)c2ccc(S(=O)(=O)N3CCCCC3)cc2)cc1	EBI2 block 44.6 | EBI2 conf inactive | EBI2 agonist inactive | bGal cs inactive
C=CCc1c(C)nc2c(-c3ccccc3)cnn2c1N1CCOCC1	none (no result: APJ agonist, APJ antag)
CSc1ccc(/C=N/NC(=O)CN2CCN(Cc3ccc(C)cc3)CC2)cc1	EBI2 block 44.8 | EBI2 conf inactive | EBI2 agonist inactive | bGal cs inactive
O=C(O)c1cc2c(ccc3ccccc32)o1	none
COc1ccccc1CNS(=O)(=O)CCNCCc1ccccc1	none (no result: APJ agonist, APJ antag)
CC(=O)Nc1ccc(NCCc2cccs2)cc1	none (no result: APJ agonist, CCR6 antag, APJ antag)
CCOc1ccc(NC(=S)Nc2ccc(F)cc2)cc1	EBI2 block 59 | EBI2 conf inactive | EBI2 agonist inactive | bGal cs inactive
Cc1cc(C(=O)NCC(=O)OCC(=O)NCC2CCCO2)ccc1[N+](=O)[O-] (configuration not stated)	none
O=C1NC(=Nc2ccccc2)S/C1=C\c1cccnc1	EBI2 block 44.6 | EBI2 conf 50.9 | EBI2 agonist inactive | bGal cs inactive
COc1ccccc1N1CCN(C(=O)c2cc3c(C)nc4ccccc4c3o2)CC1	EBI2 block 74 | EBI2 conf 53 | EBI2 agonist inactive | bGal cs inactive
O=C(c1cc2c(ccc3ccccc32)o1)N1CCN(c2ncc(C(F)(F)F)cc2Cl)CC1	EBI2 block 91 | EBI2 conf 79 | EBI2 agonist inactive | bGal cs inactive
O=C(c1ccc(Cl)cc1)c1c[nH]c(C(=O)C(Cl)(Cl)Cl)c1	EBI2 block 42 | EBI2 conf inactive | EBI2 agonist inactive | bGal cs inactive
CSc1ccc(CN(C)C(=O)c2cc(=O)c3ccccc3o2)cc1	EBI2 block 77.8 | EBI2 conf 59.7 | EBI2 agonist inactive | bGal cs inactive
O=C(CCSc1ccc(Cl)cc1)NC12CC3CC(CC(C3)C1)C2	EBI2 block 54 | EBI2 conf inactive | EBI2 agonist inactive | bGal cs inactive
CC(C)(C)C(=O)N1CCN(c2ccc(Cl)cc2[N+](=O)[O-])CC1	none
COc1cccc(OC)c1C(=O)N1CCN(C(=O)c2ccc(-c3ccccc3)cc2)CC1	EBI2 block 78.5 | EBI2 conf inactive | EBI2 agonist inactive | bGal cs inactive
O=C(/C=C/c1ccccc1)N1CCN(S(=O)(=O)c2ccc(F)cc2)CC1	EBI2 block 78.7 | EBI2 conf 68.3 | EBI2 agonist inactive | bGal cs inactive
COc1ccc(CN2C(=O)C(Cc3ccccc3)Nc3ncnc(N4CCCCC4)c32)cc1 (configuration not stated)	none
O=C(CSc1cccc[n+]1[O-])C12CC3CC(CC(C3)C1)C2	none
COc1ccccc1C1=CC(=O)C[C@H](c2ccc(Cl)cc2)C1	none
CC(=O)N1CCN(C(=S)NC(=O)c2ccc(S(=O)(=O)N3CCOCC3)cc2)CC1	none
O=C(COC(=O)CNC(=O)c1ccccc1)NCc1ccc2c(c1)OCO2	none
Cc1nc(C)c(-c2csc(Nc3ccc(F)cc3)n2)s1	EBI2 block 46.0 | EBI2 conf 51.8 | EBI2 agonist inactive | bGal cs inactive
CCN1/C(=C2\C(=O)N(C)C(=S)N2C)C=Cc2cc(OC)ccc21	none
CCOc1ccc(C(=O)NC(=S)Nc2ccc(N3CCCCC3)cc2)cc1[N+](=O)[O-]	none
O=C(COC(=O)CN1C(=O)NC2(CCCC2)C1=O)Nc1c(Cl)cccc1C(F)(F)F	none

Screens: PubChem, Sanford-Burnham Center for Chemical Genomics
